# Results from ChEMBL document CHEMBL1177847, “Combating oxidative stress in epilepsy: design, synthesis, quantum chemical studies and anticonvulsant evaluation of 1-(substituted benzylidene/ethylidene)-4-(naphthalen-1-yl)semicarbazides” (Eur J Med Chem, 2010).
# Calls of active or inactive are those of the source. No cut-off for these calls is given here.
# Experiments:
# Mus musculus [1] = experiment: Neurotoxicity in ip dosed Swiss albino mouse assessed as impair in motor coordination at 300 mg/kg, ip after 4 hrs by rotarod test; type: toxicity, organism-based; parameters: dose 300 mg/kg, route intraperitoneal; conditions: in vivo
# How it was run: (§1)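 Rotarod motor-impairment test in male Swiss albino mice dosed i.p. at 30, 100 or 300 mg/kg in 5% gum acacia/water. Mice that fell off the rotating rod within 30 s during pretraining were excluded. The dose at which animals fell off was recorded at 0.5 and 4 h.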
# Mus musculus [2] = experiment: Toxicity in subcutaneous pentylenetetrazole-induced Swiss albino mouse assessed as death at 30 to 300 mg/kg, ip after 0.5 hrs; type: organism-based; parameters: dose 30-300 mg/kg
# How it was run: (§2)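 Male Swiss albino mice (18–25 g) given compound suspended in 5% gum acacia/water, i.p. at 30, 100 or 300 mg/kg, one to four animals per dose. PTZ at 85 mg/kg was injected 30 min after compound. Animals were examined 0.5 and 4 h after administration, and death following tonic extension was noted. The maximum dose was 300 mg/kg.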
# Mus musculus [3] = experiment: Anticonvulsant activity against maximal electroshock-induced seizures in ip dosed Swiss albino mouse assessed as minimum effective dose after 0.5 hrs; type: functional; conditions: read-out: MED
# How it was run: (§3)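 Male Swiss albino mice (18–25 g) received the compound suspended in 5% gum acacia/water, i.p. at 30, 100 and 300 mg/kg (one to four animals per dose). Maximal electroshock was applied at 0.5 and 4 h. Protection meant abolition of the hind limb tonic extensor component. The lowest dose protecting half or more of the mice was recorded.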
# Mus musculus [4] = experiment: Anticonvulsant activity against maximal electroshock-induced seizures in Swiss albino mouse at 300 mg/kg, ip after 4 hrs; type: functional, organism-based; parameters: dose 300 mg/kg; how it was run: as §3
# Mus musculus [5] = experiment: Anticonvulsant activity against subcutaneous pentylenetetrazole-induced seizures in Swiss albino mouse at 300 mg/kg, ip after 4 hrs; type: functional, organism-based; parameters: dose 300 mg/kg
# How it was run: (§4)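 Male Swiss albino mice (18–25 g) were dosed i.p. with the compound in 5% gum acacia/water at 30, 100 or 300 mg/kg. Thirty minutes later they received PTZ 85 mg/kg (CD97) and were watched for seizures over 4 h. Readings at 0.5 and 4 h gave the lowest dose active in half or more of the animals. Myoclonic jerks were noted separately.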
# Mus musculus [6] = experiment: Neurotoxicity in ip dosed Swiss albino mouse assessed as minimum dose required to cause impair in motor coordination after 0.5 hrs by rotarod test; type: toxicity, organism-based; conditions: in vivo; how it was run: as §1
# Mus musculus [7] = experiment: Reduction of lipid peroxidation in subcutaneous pentylenetetrazole treated Swiss albino mouse brain assessed reduction of malondialdehyde level per mg of protein at 100 mg/kg, ip after 4 hrs by TBARS assay; type: functional; conditions: route intraperitoneal
# How it was run: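 PTZ-treated mice were dosed at 100 mg/kg i.p. and decapitated 4 h after the last injection. Brains were homogenized in four volumes of ice-cold 50 mM Tris-HCl, pH 7.4, and spun at 3000 × g for 15 min. TBARS in the supernatant was read at 532 nm in the upper organic layer and expressed as nmol MDA/mg protein. n = 6, mean ± S.E.M.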
# Mus musculus [8] = experiment: Restoration of GSH level in subcutaneous pentylenetetrazole treated Swiss albino mouse brain assessed per gram of tissue at 100 mg/kg, ip after 4 hrs; type: functional; conditions: route intraperitoneal
# How it was run: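 Brains were taken from PTZ-treated mice 4 h after 100 mg/kg i.p. dosing. Tissue was deproteinized with an equal volume of 10% TCA for 2 h at 4 °C and centrifuged at 2000 g for 15 min. The supernatant was mixed with 0.4 M Tris (pH 8.9) containing 0.02 M EDTA, and 0.01 M DTNB was added before spectrophotometric reading. n = 6.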
# Mus musculus [9] = experiment: Restoration of SOD activity in subcutaneous pentylenetetrazole treated Swiss albino mouse brain assessed per mg of protein at 100 mg/kg, ip after 4 hrs; type: functional; conditions: route intraperitoneal
# How it was run: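 The ethanol phase of an ethanol/chloroform (5:3) extract of brain supernatant was used, from PTZ-treated mice 4 h after 100 mg/kg i.p. Superoxide was generated by xanthine–xanthine oxidase at pH 10.2 with NBT, 20 min at 25 °C. The reaction was stopped with CuCl2 and read at 560 nm. One unit gives 50% inhibition of NBT reduction; results are expressed as U/mg protein. n = 6.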
# Mus musculus [10] = experiment: Restoration of GSH peroxidase activity in subcutaneous pentylenetetrazole treated Swiss albino mouse brain assessed per mg of protein at 100 mg/kg, ip after 4 hrs; type: functional; conditions: route intraperitoneal
# How it was run: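 Brain homogenate came from PTZ-treated mice 4 h after 100 mg/kg i.p. dosing, using the 10500 × g supernatant. Samples were equilibrated 5 min at 25 °C, started with H2O2, and A340 was followed for 5 min. n = 6.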
# Mus musculus [11] = experiment: Anticonvulsant activity against maximal electroshock-induced seizures in Swiss albino mouse at 300 mg/kg, ip after 0.5 hrs; type: functional, organism-based; parameters: dose 300 mg/kg; how it was run: as §3
# Mus musculus [12] = experiment: Anticonvulsant activity against subcutaneous pentylenetetrazole-induced seizures in ip dosed Swiss albino mouse assessed as minimum effective dose after 0.5 hrs; type: functional; conditions: read-out: MED; how it was run: as §4
# Mus musculus [13] = experiment: Neurotoxicity in ip dosed Swiss albino mouse assessed as impair in motor coordination at 300 mg/kg, ip after 0.5 hrs by rotarod test; type: toxicity, organism-based; parameters: dose 300 mg/kg, route intraperitoneal; conditions: in vivo; how it was run: as §1
# Mus musculus [14] = experiment: Neurotoxicity in ip dosed Swiss albino mouse assessed as minimum dose required to cause impair in motor coordination after 4 hrs by rotarod test; type: toxicity, organism-based; conditions: in vivo; how it was run: as §1
# Rattus norvegicus [15] = experiment: Anticonvulsant activity against subcutaneous pentylenetetrazole-induced seizures in Wistar albino rat at 50 mg/kg, ip after 0.25 hrs; type: functional; conditions: route intraperitoneal
# Rattus norvegicus [16] = experiment: Anticonvulsant activity against subcutaneous pentylenetetrazole-induced seizures in Wistar albino rat at 50 mg/kg, ip after 0.5 hrs; type: functional
# Rattus norvegicus [17] = experiment: Anticonvulsant activity against subcutaneous pentylenetetrazole-induced seizures in Wistar albino rat at 50 mg/kg, ip after 1 hr; type: functional
# Rattus norvegicus [18] = experiment: Anticonvulsant activity against subcutaneous pentylenetetrazole-induced seizures in Wistar albino rat at 50 mg/kg, ip after 2 hrs; type: functional
# Mus musculus [19] = experiment: Anticonvulsant activity against maximal electroshock-induced seizures in ip dosed Swiss albino mouse assessed as minimum effective dose after 4 hrs; type: functional; conditions: read-out: MED; how it was run: as §3
# Mus musculus [20] = experiment: Anticonvulsant activity against subcutaneous pentylenetetrazole-induced seizures in ip dosed Swiss albino mouse assessed as minimum effective dose after 4 hrs; type: functional; conditions: read-out: MED; how it was run: as §4
# Mus musculus [21] = experiment: Anticonvulsant activity against subcutaneous pentylenetetrazole-induced seizures in Swiss albino mouse at 300 mg/kg, ip after 0.5 hrs; type: functional, organism-based; parameters: dose 300 mg/kg; how it was run: as §4
# Mus musculus [22] = experiment: Toxicity in subcutaneous pentylenetetrazole-induced Swiss albino mouse assessed as death at 30 to 300 mg/kg, ip after 4 hrs; type: organism-based; parameters: dose 30-300 mg/kg; how it was run: as §2
# Mus musculus [23] = experiment: Toxicity in subcutaneous pentylenetetrazole-induced Swiss albino mouse assessed as myoclonic jerks at 300 mg/kg, ip after 0.5 hrs; type: organism-based; parameters: dose 300 mg/kg; how it was run: as §4
# Mus musculus [24] = experiment: Toxicity in subcutaneous pentylenetetrazole-induced Swiss albino mouse assessed as myoclonic jerks at 100 mg/kg, ip after 0.5 hrs; type: organism-based; parameters: dose 100 mg/kg; how it was run: as §4
Compound,minimal effective dose (Mus musculus [3]),Activity (Mus musculus [4]),Activity (Mus musculus [5]),Activity (Mus musculus [6]),Activity (Mus musculus [7]),Activity (Mus musculus [8]),Activity (Mus musculus [9]),Activity (Mus musculus [10]),minimal effective dose (Mus musculus [12]),Activity (Mus musculus [13]),Activity (Mus musculus [14]),minimal effective dose (Mus musculus [19]),minimal effective dose (Mus musculus [20]),further results
COc1ccc(/C=N/NC(=O)Nc2cccc3ccccc23)cc1,300 mg/kg,inactive,inactive,300 mg/kg,,,,,,,,,,Activity (Mus musculus [1]): Non-toxic; Activity (Mus musculus [2]): Toxic
CCCC(CCC)C(=O)O [VALPROIC ACID],,inactive,inactive,,1.96 nmol,22.14 µg,1.82 U,2.19 U,300 mg/kg,Non-toxic,,,,Activity (Mus musculus [1]): Non-toxic; Activity (Mus musculus [11]): inactive
COc1cc(/C=N/NC(=O)Nc2cccc3ccccc23)cc(OC)c1OC,100 mg/kg,,,300 mg/kg,1.87 nmol,24.56 µg,1.77 U,1.97 U,100 mg/kg,,300 mg/kg,100 mg/kg,100 mg/kg,Activity (Rattus norvegicus [15]): 25%; Activity (Rattus norvegicus [16]): 100%; Activity (Rattus norvegicus [17]): 75%; Activity (Rattus norvegicus [18]): 50%
O=C1NC(=O)C(c2ccccc2)(c2ccccc2)N1 [PHENYTOIN],30 mg/kg,,inactive,100 mg/kg,,,,,,,100 mg/kg,30 mg/kg,,Activity (Mus musculus [21]): inactive
O=C(N/N=C/c1ccccc1O)Nc1cccc2ccccc12,,inactive,,300 mg/kg,,,,,300 mg/kg,,300 mg/kg,,,Activity (Mus musculus [22]): Toxic; Activity (Mus musculus [11]): inactive
O=C(N/N=C/c1ccccc1)Nc1cccc2ccccc12,300 mg/kg,inactive,inactive,100 mg/kg,,,,,,,100 mg/kg,,,Activity (Mus musculus [2]): Toxic
C/C(=N\NC(=O)Nc1cccc2ccccc12)c1ccc(Cl)cc1Cl,,,,,,,,,,Non-toxic,300 mg/kg,300 mg/kg,300 mg/kg,Activity (Mus musculus [23]): Toxic; Activity (Mus musculus [11]): inactive
O=C(N/N=C/c1ccc(F)cc1)Nc1cccc2ccccc12,,,,,,,,,300 mg/kg,Non-toxic,100 mg/kg,300 mg/kg,,Activity (Mus musculus [22]): Toxic; Activity (Mus musculus [11]): inactive
COc1ccc(/C=N/NC(=O)Nc2cccc3ccccc23)cc1OC,100 mg/kg,,,,2.53 nmol,18.51 µg,1.45 U,1.62 U,100 mg/kg,Non-toxic,,100 mg/kg,300 mg/kg,Activity (Mus musculus [1]): Non-toxic; Activity (Rattus norvegicus [18]): inactive
O=C(N/N=C/c1ccc(Cl)cc1Cl)Nc1cccc2ccccc12,100 mg/kg,,,,2.78 nmol,21.35 µg,1.69 U,1.65 U,300 mg/kg,Non-toxic,300 mg/kg,100 mg/kg,300 mg/kg,
C/C(=N\NC(=O)Nc1cccc2ccccc12)c1ccccc1,300 mg/kg,inactive,inactive,100 mg/kg,,,,,,,,,,Activity (Mus musculus [1]): Non-toxic; Activity (Mus musculus [21]): inactive
O=C(N/N=C/c1ccc([N+](=O)[O-])cc1)Nc1cccc2ccccc12,300 mg/kg,,,,3.39 nmol,16.76 µg,1.73 U,1.47 U,,Non-toxic,300 mg/kg,300 mg/kg,300 mg/kg,Activity (Mus musculus [24]): Toxic
O=C(N/N=C/c1ccc(O)cc1)Nc1cccc2ccccc12,100 mg/kg,inactive,inactive,100 mg/kg,,,,,,,300 mg/kg,,,Activity (Mus musculus [21]): inactive
CN(C)c1ccc(/C=N/NC(=O)Nc2cccc3ccccc23)cc1,100 mg/kg,,,100 mg/kg,,,,,,,100 mg/kg,100 mg/kg,300 mg/kg,Activity (Mus musculus [24]): Toxic
